This passage reports outcome and current potentiation results from PubChem BioAssay.

Calls of active or inactive are those of the source.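 Rule for the calls: active = current rise at least 3 SD above the untreated control mean in each of two repeat wells; inactive = the rest.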

Chain of Potassium voltage-gated channel subfamily KQT member 1 (Homo sapiens) (P51787 whole entry, looked up): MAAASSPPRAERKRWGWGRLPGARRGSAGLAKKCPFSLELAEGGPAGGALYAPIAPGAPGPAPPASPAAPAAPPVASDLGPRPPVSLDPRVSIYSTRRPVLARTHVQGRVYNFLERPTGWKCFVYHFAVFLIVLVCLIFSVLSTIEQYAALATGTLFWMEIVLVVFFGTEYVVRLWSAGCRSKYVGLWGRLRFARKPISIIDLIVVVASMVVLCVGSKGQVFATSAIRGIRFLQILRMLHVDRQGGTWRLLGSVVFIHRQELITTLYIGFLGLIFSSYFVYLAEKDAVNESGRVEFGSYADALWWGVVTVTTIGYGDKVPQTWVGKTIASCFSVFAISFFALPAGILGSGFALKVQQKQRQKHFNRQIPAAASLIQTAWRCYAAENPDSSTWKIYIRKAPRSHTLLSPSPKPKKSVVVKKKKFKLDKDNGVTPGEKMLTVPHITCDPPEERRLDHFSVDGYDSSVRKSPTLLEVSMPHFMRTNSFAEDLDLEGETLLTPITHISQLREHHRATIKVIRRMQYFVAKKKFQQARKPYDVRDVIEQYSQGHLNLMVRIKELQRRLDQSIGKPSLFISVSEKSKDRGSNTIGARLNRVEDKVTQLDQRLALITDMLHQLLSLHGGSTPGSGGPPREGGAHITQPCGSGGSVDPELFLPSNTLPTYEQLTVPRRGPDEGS

This assay addresses Potassium voltage-gated channel subfamily KQT member 1 (Homo sapiens) (UniProt P51787). Kind of assay: KCNQ1 activators by electrophysiology – IonWorks patch clamp, KCNQ1-CHO cells, orthogonal assay for KCNQ1 potentiator project, confirmation (AID 493184).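 For current potentiation: percent change of the same well's current before compound addition so 0% = no change.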 The following applies: automated patch clamp current, at 10 µM; hits give high values. The essentials: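 Test system: KCNQ1-expressing CHO cells. Medium: pH 7.4 external bath. Probe or stimulus: voltage step from -90 mV holding to +40 mV, 2,000 ms. Compound: 10 µM final, single point. Detection: automated perforated-patch electrophysiology. Read-out: percent current increase versus pre-compound level. Repeats: two replicates.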
For orientation: In patch-clamp work, channel activity is measured electrically.
`O=C(c1ccco1)N1CCN(S(=O)(=O)c2ccc(F)cc2)CC1`: the result was inactive. Regarding `O=C(O)c1c2c(nc3ccccc13)/C(=C/c1cccc([N+](=O)[O-])c1)CCC2`, the outcome was inactive. As to `CC(C)(C)C1CCc2c(sc(NC(=O)C3CC=CCC3C(=O)O)c2C#N)C1` (stereo not drawn), the outcome was inactive. On the same count and under the same terms, then `CC/C(=N\NC(=S)Nc1cccc(C)c1)c1ccccc1`, with “inactive”; and `O=C(NC(=S)Nc1ccccc1N1CCOCC1)c1ccc(-c2ccccc2F)o1`, with “inactive”. With `CCCCN(CCCC)c1ccc(C(=O)c2ccccc2C(=O)O)c(O)c1`, the current potentiation was 15.1% (active). As for `CC(/C=N/NC(=O)c1cc(-c2cccs2)[nH]n1)=C\c1ccccc1`, the outcome was inactive. `CCOC(=O)c1sc(NC(=S)NC(=O)c2ccco2)nc1C`: the outcome was inactive. In the case of `COc1cccc(OCC(=O)NNC(=O)C(=O)Nc2cccc(C)c2)c1`, the outcome was inactive. Turning to `CCCCOC(=O)c1cc(C)nc2ccc(Br)cc12`, the outcome was inactive. Turning to `Cc1ccc(-c2nc3ccccc3c(=O)n2O)cc1`, the result was inactive. Still for that read-out and setting: with `Cn1cc(-c2nnnn2-c2ccccc2)c(=O)c2ccccc21` the entry was “inactive”. Consider `Cc1sc2nc(C(C)C)nc(SCC(=O)NCc3ccco3)c2c1C`, for which the outcome was inactive. Regarding `C=CCn1c(SCC(N)=O)nc2scc(-c3ccc(C)o3)c2c1=O`, the result was inactive. For the molecule `COc1cccc(NC(=O)NCC2CCN(Cc3ccc(F)cc3)CC2)c1`, the outcome was inactive. `CCOC(=O)c1cnc(SCC(=O)Nc2nc(C)c(C)s2)nc1N`: the outcome was inactive. For `OCCN1CCN(c2ncnc3c2sc2nc(N4CCOCC4)c4c(c23)CCC4)CC1`, the result was inactive.

For the molecule `CCOc1ccc2[nH]c(=O)c(CN(CCN3CCCC3)C(=S)Nc3ccccc3OCC)cc2c1`, the result was inactive.
